Test results reported in ChEMBL document CHEMBL5724801, “EUbOPEN Chemogenomics Library - Multiplex” (2024).
Values joined by “and” are separate entries in the source; they are usually repeats but may differ in a detail not shown here. Equal entries are not always repeated.

System: HEK-293T
Test: Multiplex assay against HEK293T
Type: toxicity, cell-based
Conditions: human
Procedure, shortened: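 Per cents of healthy-nucleus cells form the tubulin, mitochondrial-mass and membrane-permeability phenotype values. Live cells were stained at seeding with Hoechst33342, BioTracker Green Microtubule Cytoskeleton Dye, MitoTracker Red and Annexin V Alexa Fluor 680. After compound addition they were imaged on a CQ1 microscope at 37°C and 5% CO2, and CellPathfinder machine-learning gating split them into Hoechst high-intensity objects or normal cells, normal cells into healthy, pyknosed or fragmented nuclei, and pyknosed cells into mitotic or apoptotic.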

[1] = 12 h, 1 µM, compound concentration 1 uM
[2] = 12 h, 10 µM, compound concentration 10 uM
[3] = 24 h, 1 µM, compound concentration 1 uM
[4] = 24 h, 10 µM, compound concentration 10 uM
[5] = 48 h, 1 µM, compound concentration 1 uM
[6] = 48 h, 10 µM, compound concentration 10 uM

## CCCCCC(O)/C=C/[C@H]1C(=O)CC(O)C1C/C=C\CCCC(=O)O (stereo partly specified)
[1]
  Population Apoptotic (%): 29% and 39%
  Population Fragmented Nuclei (%): 8% and 7%
  Population Healthy Nuclei (%): 80% and 83%
  Population Hoechst High Intensity Objects (%): 8% and 6%
  Population Membrane Permeable-Phenotype (%): 0%
  Population Mitochondria Different-Phenotype (%): 44% and 56%
  Population Mitotic Cells (%): 70% and 60%
  Population Normal (%): 91% and 93%
  Population Pyknosed Nuclei (%): 11% and 9%
  Population Tubulin-Different-Phenotype (%): 23% and 20%
  Total Cell Count: 409 and 383
[2]
  Population Apoptotic (%): 48% and 54%
  Population Fragmented Nuclei (%): 6%
  Population Healthy Nuclei (%): 79% and 77%
  Population Hoechst High Intensity Objects (%): 9% and 7%
  Population Membrane Permeable-Phenotype (%): 0%
  Population Mitochondria Different-Phenotype (%): 48% and 59%
  Population Mitotic Cells (%): 51% and 46%
  Population Normal (%): 90% and 92%
  Population Pyknosed Nuclei (%): 14% and 15%
  Population Tubulin-Different-Phenotype (%): 31% and 25%
  Total Cell Count: 409 and 343
[3]
  Population Apoptotic (%): 40% and 44%
  Population Fragmented Nuclei (%): 8% and 7%
  Population Healthy Nuclei (%): 83% and 84%
  Population Hoechst High Intensity Objects (%): 3% and 7%
  Population Membrane Permeable-Phenotype (%): 1% and 0%
  Population Mitochondria Different-Phenotype (%): 22% and 41%
  Population Mitotic Cells (%): 59% and 55%
  Population Normal (%): 96% and 92%
  Population Pyknosed Nuclei (%): 8% and 7%
  Population Tubulin-Different-Phenotype (%): 11% and 14%
  Total Cell Count: 611 and 492
[4]
  Population Apoptotic (%): 27% and 44%
  Population Fragmented Nuclei (%): 10% and 9%
  Population Healthy Nuclei (%): 75% and 77%
  Population Hoechst High Intensity Objects (%): 4% and 9%
  Population Membrane Permeable-Phenotype (%): 0%
  Population Mitochondria Different-Phenotype (%): 29% and 50%
  Population Mitotic Cells (%): 72% and 55%
  Population Normal (%): 95% and 90%
  Population Pyknosed Nuclei (%): 13%
  Population Tubulin-Different-Phenotype (%): 16% and 21%
  Total Cell Count: 523 and 388
[5]
  Population Apoptotic (%): 29% and 30%
  Population Fragmented Nuclei (%): 12% and 13%
  Population Healthy Nuclei (%): 79% and 81%
  Population Hoechst High Intensity Objects (%): 1% and 3%
  Population Membrane Permeable-Phenotype (%): 1% and 2%
  Population Mitochondria Different-Phenotype (%): 20% and 19%
  Population Mitotic Cells (%): 70% and 69%
  Population Normal (%): 98% and 96%
  Population Pyknosed Nuclei (%): 7% and 5%
  Population Tubulin-Different-Phenotype (%): 8% and 7%
  Total Cell Count: 864 and 775
[6]
  Population Apoptotic (%): 22% and 51%
  Population Fragmented Nuclei (%): 12% and 10%
  Population Healthy Nuclei (%): 79% and 80%
  Population Hoechst High Intensity Objects (%): 1% and 3%
  Population Membrane Permeable-Phenotype (%): 0%
  Population Mitochondria Different-Phenotype (%): 17% and 26%
  Population Mitotic Cells (%): 77% and 48%
  Population Normal (%): 98% and 96%
  Population Pyknosed Nuclei (%): 8%
  Population Tubulin-Different-Phenotype (%): 7% and 8%
  Total Cell Count: 815 and 544
